Results on 20 compounds are retold here after ChEMBL document CHEMBL1833815, “Novel inhibitors of NRH:quinone oxidoreductase 2 (NQO2): crystal structures, biochemical activity, and intracellular effects of imidazoacridin-6-ones” (J Med Chem, 2011).

Data set [1] concerns HCT-116. Briefly: Cytotoxicity against human HCT116 cells after 96 hrs by MTT assay. The format is cell-based. As to conditions: HCT-116, 96 h. In short, it runs like this:
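HCT116 cells in RPMI-1640 with 10% FCS and 2 mM glutamine, seeded at 2.5 × 10³ per well, left overnight, then exposed continuously for 96 h in full medium. Viability by MTT (1.5 mM final, 4 h, DMSO solubilization, A540). IC50 = concentration reducing OD by 50% relative to vehicle controls; repeated on at least three occasions.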
(In general: Tetrazolium dyes change colour on reduction, which living cells bring about.)

For data set [2], the system named is HCT-116. The data set can be described thus: Cytotoxicity against human HCT116 cells after 24 hrs by MTT assay. As to conditions: HCT-116, 24 h. It counts as cell-based. In short, it runs like this: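 HCT116 cells in RPMI-1640 with 10% FCS and 2 mM glutamine, seeded at 2.5 × 10³ per well and attached overnight. Exposed to compound for 24 h, then drug replaced with fresh medium, growth to 96 h total. MTT 1.5 mM final for 4 h, formazan in DMSO, A540. IC50 = concentration giving 50% OD reduction versus vehicle; ≥3 separate experiments.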

For data set [3], the target named is T1, Ribosyldihydronicotinamide dehydrogenase [quinone] (Homo sapiens, UniProt P16083).
T1 sequence (P16083 whole entry): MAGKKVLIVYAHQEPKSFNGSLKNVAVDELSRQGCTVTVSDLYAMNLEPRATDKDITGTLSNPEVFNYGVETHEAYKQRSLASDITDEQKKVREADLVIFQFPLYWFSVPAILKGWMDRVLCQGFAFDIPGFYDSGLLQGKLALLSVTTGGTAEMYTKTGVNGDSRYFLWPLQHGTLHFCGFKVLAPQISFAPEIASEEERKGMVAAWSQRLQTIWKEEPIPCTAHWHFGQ
The data set can be described thus: Inhibition of human recombinant NQO2 assessed as reduction of DCPIP by spectrophotometry. In short, it runs like this: (§1)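 Recombinant human NQO2 (His-tag/size-exclusion purified from E. coli BL21) diluted to give about 0.1 A/min. Assay in 50 mM phosphate pH 7.4 with 40 μM DCPIP, 200 μM NRH, and inhibitor in DMSO (1.0% v/v final), with or without 2 μM BSA, at 37 °C. DCPIP reduction followed at 600 nm. IC50 = 50% reduction of initial rate by nonlinear fit; triplicates, three experiments.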

The nature of data set [4]: Drug uptake in cytoplasm of human MDA468 cells at 25 uM after 3 hrs by phalloidin-based fluorescence imaging. The settings on record: mda-mb-468, 3 h. The format is ADME, cell-based. In short, it runs like this:
(§2)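 MDA-MB-468 cells on coverslips at about 70% confluence treated 3 h. Fixed in 3.6% formaldehyde plus 0.2% glutaraldehyde, permeabilized with 0.1% Triton X-100, blocked in 10% BSA. Counterstained with Alexa Fluor 568 phalloidin (1:1000) to show actin architecture. Compound fluorescence imaged at excitation 340 nm, emission 520 nm; phalloidin visualized at 568 nm.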

Data set [5] concerns the target T2, Ribosyldihydronicotinamide dehydrogenase [quinone] (Homo sapiens) (UniProt P16083).
T2 sequence (whole entry): T1 sequence (P16083 whole entry)
The data set can be described thus: Ratio of IC50 for human recombinant NQO2 in the presence of BSA to IC50 for human recombinant NQO2 in the absence of BSA. The method, boiled down: as §1

Data set [6] can be described thus: Drug uptake in nucleus of human MDA468 cells assessed as subcellular localization at 25 uM after 3 hrs by phalloidin-based fluorescent imaging. It counts as ADME, cell-based. As to conditions: mda-mb-468, 3 h. In short, it runs like this:
as §2

Data set [7] deals with Nucleic Acid. The data set can be described thus: Binding affinity to calf thymus DNA assessed as increase in melting temperature at 10 uM. It counts as nucleic-acid assay. As to conditions: Bos taurus. In short, it runs like this: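 Calf thymus DNA (20 μg/mL) with 10 μM compound in low-salt phosphate buffer (7.5 mM NaH₂PO₄, 1 mM EDTA, pH 7.0). Cuvettes heated from 37 to 98 °C with A260 read at every degree. Tm taken from at least three independent determinations; 10 μM adriamycin served as positive control.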

In data set [8] the target is T2, Ribosyldihydronicotinamide dehydrogenase [quinone] (Homo sapiens). The data set can be described thus: Inhibition of NQO2-mediated activation of CB1954 in human MDA468 cells at 100 uM after 3 hrs in the presence of 100 uM […]. It counts as cell-based. The settings on record: MDA-MB-468. The method, boiled down: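 MDA468 cells exposed 3 h to inhibitor together with CB1954 (10 μM in figure; varying concentrations per methods) plus 100 μM NRH cofactor. Cells then washed with PBS, refed with fresh medium, and incubated to 96 h total. Viability measured by MTT assay; protection from CB1954 toxicity serves as a readout of cellular NQO2 inhibition.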

The target of data set [9] is T1, Ribosyldihydronicotinamide dehydrogenase [quinone]. The data set can be described thus: Inhibition of human recombinant NQO2 assessed as reduction of DCPIP by spectrophotometry in the presence of 2 uM BSA. The method, boiled down:
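Recombinant human NQO2 (His-tag/size-exclusion purified, expressed in BL21 codon+ cells) in 50 mM phosphate pH 7.4 with 40 μM DCPIP and 200 μM NRH, 2 μM BSA present, inhibitor in DMSO (1.0% v/v final), 37 °C. DCPIP reduction followed at 600 nm; IC50 = 50% drop in initial rate by nonlinear fit; triplicates, three experiments.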

A short description of data set [10]: Drug uptake in nucleus of human MDA468 cells assessed as subcellular localization at 5 uM after 3 hrs by phalloidin-based fluorescent imaging. The format is ADME, cell-based. As to conditions: mda-mb-468, 3 h. The method, boiled down:
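MDA-MB-468 cells grown on coverslips to about 70% confluency, exposed 3 h, fixed in 3.6% formaldehyde plus 0.2% glutaraldehyde, permeabilised with 0.1% Triton X-100, blocked in 10% BSA, stained with Alexa Fluor 568 phalloidin (1:1000) for actin. Imaged by fluorescence microscopy; compound excited at 340 nm, emission 520 nm; phalloidin read at 568 nm.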

Broadly, the IC50 is the concentration at which inhibition is half-maximal.

Active and inactive are the calls of the source. The rule behind the calls is not given here.

As for `COc1ccc2c(c1)c(=O)c1c(NCCN(C)C)ccc3nc(C)n2c31`, the values for the IC50 in [1], in data set [2] and in data set [3] were 0.46 µM, 1.86 µM and 0.046 µM, respectively.
For `Cc1nc2ccc(NCC[N+](C)(C)[O-])c3c(=O)c4ccccc4n1c23` the same measures were 16.1 µM, 34.9 µM and 0.056 µM.
In the case of `CCN(CC)CCNc1ccc2nc(C)n3c4ccc(O)cc4c(=O)c1c23`, the IC50 came to 0.93 µM in data set [1], 5.46 µM in [2] and 0.054 µM in data set [3].
Take `COc1ccc2c(c1)c(=O)c1c(NCC[N+](C)(C)[O-])ccc3ncn2c31`: the Drug uptake entry in data set [4] was “Active”; in data set [6] it was “Not Active”. Further, in data set [5], the Ratio IC50 was found to be 7. Also, the IC50 is 12.8 µM in [1], 40.3 µM in data set [2], 0.098 µM in [9] and 0.014 µM in [3]. Further, the Tm in data set [7] worked out at 85 °C. Besides, the inhibition entry in [8] is “Active”.
For `Cc1nc2ccc(NCCN(C)C)c3c(=O)c4ccccc4n1c23`, the results for the IC50 in data set [1], in data set [2] and in data set [3] were 0.5 µM, 1.94 µM and 0.09 µM, respectively.
With `CN(C)CCNc1ccc2ncn3c4ccc(F)cc4c(=O)c1c23`, the half-maximal inhibitory concentration (IC50) in [1] turned out to be 0.66 µM; in data set [2], 2.9 µM; in data set [3], 0.097 µM.
Taken in the same sequence, the figures for `CCN(CC)CCNc1ccc2ncn3c4ccc(O)cc4c(=O)c1c23` [C-1311] were 1.14 µM, 4.16 µM and 0.126 µM.
Take `Cc1nc2ccc(NCCN(C)C)c3c(=O)c4cc(O)ccc4n1c23`: the IC50 in data set [1] worked out at 0.95 µM; in data set [2], 3.01 µM; in data set [3], 0.09 µM.
In the case of `Cc1nc2ccc(NCC[N+](C)(C)[O-])c3c(=O)c4cc(F)ccc4n1c23`, the IC50 in data set [1] came to 9.2 µM; in [2], 31 µM; in data set [3] it was 0.097 µM.
On to `COc1ccc2c(c1)c(=O)c1c(NCC[N+](C)(C)[O-])ccc3nc(C)n2c31`, for which the IC50 was found to be 11.4 µM in data set [1], 58.2 µM in data set [2] and 0.073 µM in [3].
For `C[N+](C)([O-])CCNc1ccc2ncn3c4ccc(O)cc4c(=O)c1c23`, the IC50 turned out to be 19.7 µM in data set [1], 38.7 µM in [2] and 0.042 µM in data set [3].
As to `Cc1nc2ccc(NCCN(C)C)c3c(=O)c4cc(Br)ccc4n1c23`, the IC50 turned out to be 0.44 µM in data set [1], 1.91 µM in [2] and 0.074 µM in data set [3].
Taken in the same sequence, the figures for `C[N+](C)([O-])CCNc1ccc2ncn3c4ccc(F)cc4c(=O)c1c23` were 17.3 µM, 40.3 µM and 0.205 µM.
With `Cc1nc2ccc(NCCN(C)C)c3c(=O)c4cc(F)ccc4n1c23`, the results for the IC50 in data set [1], in data set [2] and in [3] were 0.51 µM, 2.11 µM and 0.083 µM, respectively.
Take `CN(C)CCNc1ccc2ncn3c4ccc(O)cc4c(=O)c1c23`: the values for the IC50 in [1], in data set [2] and in data set [3] were 0.37 µM, 1.61 µM and 0.083 µM, respectively.
Consider `Cc1nc2ccc(NCC[N+](C)(C)[O-])c3c(=O)c4cc(Br)ccc4n1c23`, for which the figures for the IC50 in [1], in [2] and in data set [3] were 10.6 µM, 49 µM and 0.047 µM, respectively.
On to `CN(C)CCNc1ccc2ncn3c4ccccc4c(=O)c1c23`, for which the Ratio IC50 in data set [5] is 38. Moreover, the 50% inhibitory concentration (IC50) was 0.6 µM in [1], 2.53 µM in [2] and 0.115 µM in [3].
Regarding `COc1ccc2c(c1)c(=O)c1c(NCCN(C)C)ccc3ncn2c31`, the Ratio IC50 in data set [5] was 54. In addition, in [10], the Drug uptake entry is recorded as “Active”. Further, the IC50 in data set [1] amounted to 0.51 µM; in [2] it was 2.1 µM; in data set [9], 3.2 µM; in data set [3], 0.059 µM. Further, in [7], the Tm came to 88.6 °C.
As to `C[N+](C)([O-])CCNc1ccc2ncn3c4ccccc4c(=O)c1c23`, in data set [5], the Ratio IC50 is 6.5. In addition, the results for the IC50 in data set [1], in data set [2] and in data set [3] were 12.1 µM, 41 µM and 0.096 µM, respectively.
As for `COc1cccc2c1C(=O)c1c(O)c3c(c(O)c1C2=O)C[C@@](O)(C(=O)CO)C[C@@H]3O[C@H]1C[C@H](N)[C@H](O)[C@H](C)O1`, the Tm in data set [7] was determined as 90.8 °C.
